Data reported in ChEMBL document CHEMBL2390890, “Optimization of a novel potent and selective bacterial DNA helicase inhibitor scaffold from a high throughput screening hit” (Bioorg Med Chem Lett, 2013).
pIC50, pKi: −log10 of the molar value. Calls of active or inactive are those of the source. The calls are words filed in the database; no cut-off is given here.

Columns and labels:
Bacillus anthracis = test: Antibacterial activity against Bacillus anthracis Sterne assessed as inhibition of incorporation of radiolabeled precursors into DNA; type: functional, organism-based
HeLa = test: Cytotoxicity against human HeLa cells by MTT assay in presence of serum free media; type: cell-based
[1] = Inhibition of Staphylococcus aureus replicative DNA helicase using Hel-5'FAM:Hel-3'BHQ as substrate assessed as DNA duplex strand unwinding by FRET assay
[2] = Inhibition of Bacillus anthracis replicative DNA helicase using Hel-5'FAM:Hel-3'BHQ as substrate assessed as DNA duplex strand unwinding by FRET assay
Staphylococcus aureus [3] = test: Inhibition of Staphylococcus aureus single-strand DNA-stimulated replicative DNA helicase ATPase activity assessed as release of inorganic phosphate at 50 uM after 30 mins by malachite green assay
Staphylococcus aureus [4] = test: (§1) Competitive inhibition of Staphylococcus aureus replicative DNA helicase using DNA as substrate by Dixon plot analysis
Summary of the method: (§2)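 FRET-based strand-unwinding assay with S. aureus replicative DNA helicase. An inhibitor dilution series was run at several oligonucleotide (DNA substrate) concentrations, the lowest being 3 nM. IC50 at each level came from 4-parameter curve fitting. Ki and the inhibition mode were derived from a Dixon plot of the DNA-variation data.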

Staphylococcus aureus [5] = test: (§3) Non-competitive inhibition of Staphylococcus aureus replicative DNA helicase using ATP as substrate
Summary of the method: (§4)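 S. aureus replicative DNA helicase was tested in a FRET-based unwinding assay. An inhibitor dilution series was run across several ATP concentrations. IC50 at each ATP level came from 4-parameter curve fitting, and the mode of inhibition was assigned from how IC50 shifted with ATP concentration.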

[6] = Selectivity index, ratio of CC50 for human HeLa cells to IC50 for Staphylococcus aureus replicative DNA helicase; type: functional
[7] = as §1; summary of the method: as §2
[8] = as §3; summary of the method: as §4

| SMILES | pIC50 [1] | pIC50 [2] | other results |
| --- | --- | --- | --- |
| COc1cc(C(=O)Nc2nc3ccc4nc(N5CCN(C)CC5)sc4c3s2)cc(OC)c1OC | 6.70 | 6.70 | pIC50 (Bacillus anthracis): 5.00; CC50 (HeLa): 2.8 µM |
| COc1cc(C(=O)Nc2nc3ccc4nc(NCCN(C)C)sc4c3s2)cc(OC)c1OC | 6.70 | 6.70 | CC50 (HeLa): < 0.78 µM |
| COc1cccc(C(=O)Nc2nc3ccc4nc(NCC(C)C)sc4c3s2)c1 | 5.05 | 4.89 | CC50 (HeLa): 44 µM |
| COc1cc(C(=O)Nc2nc3ccc4nc(NCCN5CCOCC5)sc4c3s2)cc(OC)c1OC | 6.70 | 6.70 | CC50 (HeLa): 5.7 µM |
| CSc1nc2ccc3nc(NC(=O)c4ccc(Oc5ccccc5)cc4)sc3c2s1 | – | < 4.00 | – |
| CSc1nc2ccc3nc(NC(=O)c4cccs4)sc3c2s1 | – | 4.05 | – |
| CSc1nc2ccc3nc(NC(=O)c4ccc(Cl)cc4)sc3c2s1 | – | 5.30 | – |
| CCOc1ccc(C(=O)Nc2nc3ccc4nc(SC)sc4c3s2)cc1 | – | 5.16 | – |
| CSc1nc2ccc3nc(NC(=O)CN4C(=O)CCC4=O)sc3c2s1 | – | < 4.00 | – |
| COc1cc(C(=O)Nc2nc3ccc4nc(SC)sc4c3s2)cc(OC)c1OC | 6.40 | 6.15 | CC50 (HeLa): > 100 µM |
| CSc1nc2ccc3nc(NC(=O)c4cccc(N(C)C)c4)sc3c2s1 | – | 4.44 | – |
| CSc1nc2ccc3nc(NC(=O)c4ccc(C#N)cc4)sc3c2s1 | – | 4.96 | – |
| COc1cccc(C(=O)Nc2nc3ccc4nc(N5CCOCC5)sc4c3s2)c1 | 5.52 | 5.64 | CC50 (HeLa): > 100 µM |
| COc1cc(OC)cc(C(=O)Nc2nc3ccc4nc(SC)sc4c3s2)c1 | – | 5.77 | – |
| CSc1nc2ccc3nc(NC(=O)c4ccccc4Oc4ccccc4)sc3c2s1 | – | < 4.00 | – |
| CSc1nc2ccc3nc(NC(=O)c4ccc(C)c(C)c4)sc3c2s1 | – | 5.49 | – |
| CNc1nc2ccc3nc(NC(=O)c4cc(OC)c(OC)c(OC)c4)sc3c2s1 | 6.70 | 6.70 | inhibition (Staphylococcus aureus [3]): inactive; inhibition (Staphylococcus aureus [4]): Active; inhibition (Staphylococcus aureus [5]): Active; Ratio CC50/IC50 [6]: >500; CC50 (HeLa): > 100 µM |
| COc1cc(C(=O)Nc2nc3ccc4nc(NCCO)sc4c3s2)cc(OC)c1OC | 6.52 | 6.70 | pIC50 (Bacillus anthracis): 4.77; inhibition (Staphylococcus aureus [4]): Active; inhibition (Staphylococcus aureus [5]): Active; CC50 (HeLa): > 100 µM |
| CSc1nc2ccc3nc(NC(=O)c4ccco4)sc3c2s1 | – | 3.99 | – |
| CNc1nc2ccc3nc(NC(=O)c4cccc(OC)c4)sc3c2s1 | 5.66 | 6.30 | inhibition (Staphylococcus aureus [3]): inactive; pKi [7]: 5.70; pIC50 [8]: 5.70; CC50 (HeLa): > 100 µM |
| COc1cccc(C(=O)Nc2nc3ccc4nc(NCCO)sc4c3s2)c1 | 5.38 | 5.66 | CC50 (HeLa): > 100 µM |

| SMILES | pIC50 [1] | pIC50 [2] | other results |
| --- | --- | --- | --- |
| CSc1nc2ccc3nc(NC(=O)c4cccc(F)c4)sc3c2s1 | – | 5.48 | – |
| COc1cccc(OC)c1C(=O)Nc1nc2ccc3nc(SC)sc3c2s1 | – | < 4.00 | – |
| COc1cccc(C(=O)Nc2nc3ccc4nc(NCCN(C)C)sc4c3s2)c1 | 6.00 | 6.00 | – |
| COc1cccc(C(=O)Nc2nc3ccc4nc(NC5CCCCC5)sc4c3s2)c1 | < 4.00 | 4.05 | – |
| CSc1nc2ccc3nc(NC(=O)c4cccc([N+](=O)[O-])c4)sc3c2s1 | – | 5.55 | – |
| CSc1nc2ccc3nc(NC(=O)c4cccc(Cl)c4)sc3c2s1 | – | 5.28 | – |
| CSc1nc2ccc3nc(NC(=O)c4cc(C)no4)sc3c2s1 | – | < 4.30 | – |
| COc1cccc(C(=O)Nc2nc3ccc4nc(NC(C)C)sc4c3s2)c1 | 4.10 | 4.19 | – |
| CSc1nc2ccc3nc(NC(=O)c4c(C)cnn4C)sc3c2s1 | – | < 4.30 | – |
| COc1ccc(C(=O)Nc2nc3ccc4nc(SC)sc4c3s2)c(OC)c1 | – | < 4.00 | – |
| CSc1nc2ccc3nc(NC(=O)c4ccccc4C)sc3c2s1 | – | 5.18 | – |
| CSc1nc2ccc3nc(NC(=O)c4ccccc4F)sc3c2s1 | – | 4.30 | – |
| COc1ccc(C(=O)Nc2nc3ccc4nc(SC)sc4c3s2)cc1OC | – | 5.68 | – |
| CSc1nc2ccc3nc(NC(=O)COc4ccc(Cl)cc4Cl)sc3c2s1 | – | < 4.00 | – |
| CSc1nc2ccc3nc(NC(=O)Cc4ccccc4)sc3c2s1 | – | 4.33 | – |
| COc1c(C(=O)Nc2nc3ccc4nc(SC)sc4c3s2)cnn1C | – | < 4.00 | – |
| CSc1nc2ccc3nc(NC(=O)c4ccc(C)cc4)sc3c2s1 | – | 5.12 | – |
| CSc1nc2ccc3nc(NC(=O)c4cnccn4)sc3c2s1 | – | 4.55 | – |
| CSc1nc2ccc3nc(NC(=O)c4ccccc4Cl)sc3c2s1 | – | < 4.00 | – |
| COc1cccc(C(=O)Nc2nc3ccc4nc(NCc5ccccc5)sc4c3s2)c1 | < 4.00 | 4.12 | – |
| CSc1nc2ccc3nc(NC(=O)c4ccc(N5C(=O)CCC5=O)cc4)sc3c2s1 | – | 5.89 | – |

| SMILES | pIC50 [1] | pIC50 [2] | other results |
| --- | --- | --- | --- |
| COc1ccc(C(=O)Nc2nc3ccc4nc(SC)sc4c3s2)cc1 | – | 5.66 | – |
| CCN(CC)c1ccc(C(=O)Nc2nc3ccc4nc(SC)sc4c3s2)cc1 | – | < 4.00 | – |
| CSc1nc2ccc3nc(NC(=O)c4ccc(OC(C)C)cc4)sc3c2s1 | – | < 4.00 | – |
| CSc1nc2ccc3nc(NC(=O)c4ccc(N(C)C)cc4)sc3c2s1 | – | 5.62 | – |
| CSc1nc2ccc3nc(NC(=O)c4ccc(C(C)(C)C)cc4)sc3c2s1 | – | < 4.00 | – |
| COc1cccc(C(=O)Nc2nc3ccc4nc(NCCN5CCOCC5)sc4c3s2)c1 | 5.66 | 6.30 | CC50 (HeLa): 9.6 µM |
| CCCNc1nc2ccc3nc(NC(=O)c4cccc(OC)c4)sc3c2s1 | 5.89 | 5.96 | CC50 (HeLa): < 0.08 µM |
| CCN(CC)S(=O)(=O)c1ccc(C(=O)Nc2nc3ccc4nc(SC)sc4c3s2)cc1 | – | < 4.00 | – |
| CSc1nc2ccc3nc(NC(=O)c4ccc5c(c4)OCCO5)sc3c2s1 | – | 5.52 | – |
| CSc1nc2ccc3nc(NC(=O)c4ccccc4Br)sc3c2s1 | – | < 4.00 | – |
| CSc1nc2ccc3nc(NC(=O)c4c(F)cccc4F)sc3c2s1 | – | 4.19 | – |
| COc1cc(CNc2nc3ccc4nc(SC)sc4c3s2)cc(OC)c1OC | < 4.00 | – | – |
| COc1cc(/C=N/c2nc3ccc4nc(SC)sc4c3s2)cc(OC)c1OC | < 4.00 | – | – |
| CSc1nc2ccc3nc(NC(=O)c4cccc(N5C(=O)CCC5=O)c4)sc3c2s1 | 4.92 | 5.30 | CC50 (HeLa): > 100 µM |
| COc1cccc(C(=O)Nc2nc3ccc4nc(SC)sc4c3s2)c1 | 5.18 | 4.90 | CC50 (HeLa): 12.4 µM |
| CSc1nc2ccc3nc(NC(=O)C4CC4)sc3c2s1 | – | < 4.00 | – |
| CSc1nc2ccc3nc(NC(=O)CCc4ccccc4)sc3c2s1 | – | < 4.00 | – |
| COc1cc2ccccc2cc1C(=O)Nc1nc2ccc3nc(SC)sc3c2s1 | – | < 4.30 | – |
| COC(=O)c1ccc(C(=O)Nc2nc3ccc4nc(SC)sc4c3s2)cc1 | – | 5.43 | – |
| CSc1nc2ccc3nc(NC(=O)c4cccc(Br)c4)sc3c2s1 | – | 5.64 | – |
